From ChEMBL document CHEMBL5120825, “The azulene scaffold from a medicinal chemist's perspective: Physicochemical and in vitro parameters relevant for drug discovery” (Eur J Med Chem, 2022)
Values after ≈ are worked out from the molar mass of the structure shown.

Key:
[1] = Dissociation constant, pKa of the compound by dip probe absorption spectroscopy; type: physicochemical
Cytochrome P450 2C9 = Cytochrome P450 2C9 (Homo sapiens, UniProt P11712); assay: Inhibition of CYP2C9 in human liver microsomes using diclofenac as substrate preincubated with compound followed by NADPH addition by LC-MS/MS analysis; type: ADME, Microsome
Sequence of Cytochrome P450 2C9 (P11712 whole entry): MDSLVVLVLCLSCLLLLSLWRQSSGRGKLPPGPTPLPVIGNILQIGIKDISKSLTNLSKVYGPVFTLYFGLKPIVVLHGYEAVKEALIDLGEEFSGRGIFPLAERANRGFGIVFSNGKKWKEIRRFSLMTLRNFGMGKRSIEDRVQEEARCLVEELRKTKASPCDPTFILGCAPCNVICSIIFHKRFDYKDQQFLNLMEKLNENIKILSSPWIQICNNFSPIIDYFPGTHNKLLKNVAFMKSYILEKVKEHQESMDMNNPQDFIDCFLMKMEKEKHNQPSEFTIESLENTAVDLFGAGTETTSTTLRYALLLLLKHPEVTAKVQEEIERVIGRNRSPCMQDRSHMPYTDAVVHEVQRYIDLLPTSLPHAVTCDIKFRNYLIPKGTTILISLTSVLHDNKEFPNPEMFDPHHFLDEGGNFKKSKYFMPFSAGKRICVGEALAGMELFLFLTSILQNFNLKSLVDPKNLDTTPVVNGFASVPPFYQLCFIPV

Cytochrome P450 2C8 = molecular target: T1, Cytochrome P450 2C8 (Homo sapiens, UniProt P10632); assay: Inhibition of CYP2C8 in human liver microsomes using amodiaquine as substrate preincubated with compound followed by NADPH addition by LC-MS/MS analysis; type: ADME, Microsome
T1 sequence (P10632 whole entry): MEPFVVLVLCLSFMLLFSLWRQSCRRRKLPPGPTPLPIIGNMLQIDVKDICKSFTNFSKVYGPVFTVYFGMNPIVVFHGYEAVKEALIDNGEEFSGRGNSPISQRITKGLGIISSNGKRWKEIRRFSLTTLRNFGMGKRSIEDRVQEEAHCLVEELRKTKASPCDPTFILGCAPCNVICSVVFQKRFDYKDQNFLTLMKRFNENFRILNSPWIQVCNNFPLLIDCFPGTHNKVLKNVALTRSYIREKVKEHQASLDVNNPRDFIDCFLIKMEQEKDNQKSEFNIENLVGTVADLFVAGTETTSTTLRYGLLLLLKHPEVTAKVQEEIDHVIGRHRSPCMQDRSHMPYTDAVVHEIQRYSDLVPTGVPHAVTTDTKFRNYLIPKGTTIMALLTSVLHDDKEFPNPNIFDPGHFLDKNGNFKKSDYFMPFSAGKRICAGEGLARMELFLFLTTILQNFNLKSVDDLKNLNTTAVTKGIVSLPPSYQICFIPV

Cytochrome P450 2C19 = Cytochrome P450 2C19 (Homo sapiens, UniProt P33261); assay: Inhibition of CYP2C19 in human liver microsomes using mephenytoin as substrate preincubated with compound followed by NADPH addition by LC-MS/MS analysis; type: ADME, Microsome
Sequence of Cytochrome P450 2C19 (P33261 whole entry): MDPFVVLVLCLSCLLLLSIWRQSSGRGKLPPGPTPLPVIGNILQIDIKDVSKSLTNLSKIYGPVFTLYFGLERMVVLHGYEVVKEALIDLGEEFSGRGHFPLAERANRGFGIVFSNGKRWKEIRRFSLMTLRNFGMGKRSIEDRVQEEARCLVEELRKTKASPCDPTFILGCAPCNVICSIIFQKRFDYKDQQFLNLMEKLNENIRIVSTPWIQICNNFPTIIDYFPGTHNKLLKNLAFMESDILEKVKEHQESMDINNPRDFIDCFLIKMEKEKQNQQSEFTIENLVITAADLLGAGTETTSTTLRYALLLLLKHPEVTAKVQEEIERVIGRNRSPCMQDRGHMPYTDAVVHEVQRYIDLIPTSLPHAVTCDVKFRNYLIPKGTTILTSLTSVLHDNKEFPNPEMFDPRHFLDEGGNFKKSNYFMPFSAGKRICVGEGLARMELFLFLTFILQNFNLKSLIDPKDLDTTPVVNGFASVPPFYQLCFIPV

Cytochrome P450 2D6 = Cytochrome P450 2D6 (Homo sapiens, UniProt P10635); assay: Inhibition of CYP2D6 in human liver microsomes using dextromethorphan as substrate preincubated with compound followed by NADPH addition by LC-MS/MS analysis; type: ADME, Microsome
Sequence of Cytochrome P450 2D6 (P10635 whole entry): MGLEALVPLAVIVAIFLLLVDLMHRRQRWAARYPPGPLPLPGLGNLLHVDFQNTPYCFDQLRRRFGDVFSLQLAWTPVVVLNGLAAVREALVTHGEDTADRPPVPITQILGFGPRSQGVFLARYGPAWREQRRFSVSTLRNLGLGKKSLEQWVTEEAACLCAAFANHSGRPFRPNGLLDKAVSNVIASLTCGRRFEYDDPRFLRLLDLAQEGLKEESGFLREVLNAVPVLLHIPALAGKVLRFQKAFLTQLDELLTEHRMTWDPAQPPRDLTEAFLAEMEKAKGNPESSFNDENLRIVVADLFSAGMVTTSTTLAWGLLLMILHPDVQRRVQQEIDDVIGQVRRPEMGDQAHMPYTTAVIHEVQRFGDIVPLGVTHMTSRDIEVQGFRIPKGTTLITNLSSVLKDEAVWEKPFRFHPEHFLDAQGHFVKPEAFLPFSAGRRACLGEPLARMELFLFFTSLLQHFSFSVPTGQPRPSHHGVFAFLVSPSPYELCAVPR

Cytochrome P450 3A4 = Cytochrome P450 3A4 (Homo sapiens, UniProt P08684); assay: Inhibition of CYP3A4 in human liver microsomes using midazolam as substrate preincubated with compound followed by NADPH addition by LC-MS/MS analysis; type: ADME, Microsome
Sequence of Cytochrome P450 3A4 (P08684 whole entry): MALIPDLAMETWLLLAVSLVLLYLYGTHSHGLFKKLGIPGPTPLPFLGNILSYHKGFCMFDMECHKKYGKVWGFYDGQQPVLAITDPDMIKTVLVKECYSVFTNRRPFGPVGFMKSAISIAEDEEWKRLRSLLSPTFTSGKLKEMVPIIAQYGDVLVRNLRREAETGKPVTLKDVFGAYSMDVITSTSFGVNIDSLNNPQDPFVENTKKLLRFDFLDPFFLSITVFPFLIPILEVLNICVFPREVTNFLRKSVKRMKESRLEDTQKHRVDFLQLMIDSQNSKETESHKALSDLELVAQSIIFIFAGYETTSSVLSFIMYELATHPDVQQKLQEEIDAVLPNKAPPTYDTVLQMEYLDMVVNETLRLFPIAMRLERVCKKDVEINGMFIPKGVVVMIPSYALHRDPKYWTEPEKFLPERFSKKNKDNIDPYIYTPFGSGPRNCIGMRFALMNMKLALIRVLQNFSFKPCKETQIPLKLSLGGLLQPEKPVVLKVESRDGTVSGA

[2] = Octanol-water partition coefficient, logD of the compound at pH 2 by HPLC analysis; type: physicochemical
[3] = Aqueous solubility of the compound at pH 2.2 incubated for 24 hrs under shaking condition by LC-UV analysis; type: physicochemical; conditions: aqueous medium
How it was run: (§1)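 The highest concentration tested was 250 μM, so results are capped at that level. Values are reported in µg/ml.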

[4] = Metabolic stability in human liver microsomes assessed as hepatic blood flow at 1 uM preincubated with compound followed by NADPH addition by LC-MS/MS analysis; type: ADME, Microsome; conditions: read-out: QH
[5] = Permeability of the compound at pH 7.4 by PAMPA assay; type: ADME; conditions: read-out: permeability
[6] = Aqueous solubility of the compound at pH 6.8 incubated for 24 hrs under shaking condition by LC-UV analysis; type: physicochemical; conditions: aqueous medium; how it was run: as §1
[7] = Octanol-water partition coefficient, logD of the compound at pH 11 by HPLC analysis; type: physicochemical; conditions: read-out: logD
[8] = Aqueous solubility of the compound at pH 4.5 incubated for 24 hrs under shaking condition by LC-UV analysis; type: physicochemical; conditions: aqueous medium; how it was run: as §1
[9] = Lipophilicity, logP of the compound; type: physicochemical; conditions: octanol/water
[10] = Photostability of the compound at pH 8.6 assessed as compound degradation administered as solution irradiated with sun light and measured after 7 days by HPLC analysis; type: physicochemical; conditions: time 7 day, read-out: Drug degradation
How it was run: (§2)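 Compound in solution was kept for 7 days under "mild" light-stress conditions, with no pH adjustment. The pH listed for each compound is the solution's own intrinsic pH. Result is % degradation of parent.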

[11] = Stability of the compound at pH 7.4 assessed as half life measured after 24 hrs in presence of GSH by HPLC analysis; type: physicochemical; conditions: solution with GSH
[12] = Cytotoxicity against human HepG2 cells assessed as cell growth inhibition incubated for 24 hrs by MTT assay; type: toxicity, cell-based
How it was run: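 HepG2 human hepatoma cells were exposed to compound at concentrations up to 400 µM and viability was read by MTT. The result is given in µM.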

[13] = Photostability of the compound assessed as compound degradation administered as solid irradiated with sun light and measured after 7 days by HPLC analysis
[14] = Hydrolytic stability of the compound in aqueous buffer at pH 7.4 assessed as compound decomposition measured after 3 days by HPLC analysis; type: physicochemical; conditions: time 3 day, read-out: Drug degradation
How it was run: (§3)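 Compound was held for 3 days at 40 °C in 0.1 M HCl in water or in aqueous buffer at pH 7.4. Dissolution was confirmed by eye, and decomposition is reported as % loss of parent.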

[15] = Hydrolytic stability of the compound in aqueous HCl assessed as compound decomposition measured after 3 days by HPLC analysis; type: physicochemical; conditions: time 3 day, read-out: Drug degradation; how it was run: as §3
[16] = Photostability of the compound assessed as compound degradation administered as aqueous solution irradiated with UV and measured after 24 hrs by HPLC analysis
[17] = Photostability of the compound at pH 7.1 assessed as compound degradation administered as solution irradiated with sun light and measured after 7 days by HPLC analysis; type: physicochemical; conditions: time 7 day, read-out: Drug degradation; how it was run: as §2

| SMILES | logD ([2]; read-out: logD) | solubility thermodynamic at 24 h [3] [µg/mL] | hepatic extraction ratio at 1 µM [4] | Papp [5] [×10⁻⁶ cm/s] | solubility thermodynamic at 24 h [6] [µg/mL] | logD [7] | solubility thermodynamic at 24 h [8] [µg/mL] | logP ([9]; read-out: logP) | other results |
| --- | --- | --- | --- | --- | --- | --- | --- | --- | --- |
| O=C(O)c1c[nH]c2ccccc12 |  |  |  |  |  |  |  |  | pKa [1]: 5.29 |
| O=C(O)c1ccc2ccc(C(=O)c3ccc(C(F)(F)F)cc3)c-2cc1 |  |  |  |  |  |  |  |  | IC50 (Cytochrome P450 2C9): > 50 µM; IC50 (Cytochrome P450 2C8): 13 µM; IC50 (Cytochrome P450 2C19): > 50 µM; IC50 (Cytochrome P450 2D6): > 50 µM; IC50 (Cytochrome P450 3A4): > 50 µM |
| O=C(O)c1ccc2c(C(=O)c3ccccc3)cc(C(=O)c3ccccc3)c-2cc1 |  |  |  |  |  |  |  |  | IC50 (Cytochrome P450 2C9): 12 µM; IC50 (Cytochrome P450 2C8): 1.5 µM; IC50 (Cytochrome P450 2C19): > 50 µM; IC50 (Cytochrome P450 2D6): > 50 µM; IC50 (Cytochrome P450 3A4): > 50 µM |
| O=C(NCCc1cnc[nH]1)c1ccc2ccc(C(=O)c3ccccc3)c-2cc1 | 1.3 | > 77 | 0.41 | 0.3 | < 1 | 2.3 | 57 (≈ 154 µM) | 2.3 |  |
| CN(C)C(=O)c1ccc2cccccc1-2 |  | > 43 | 0.67 | 7.6 | > 40 | 1.6 | > 44 |  | logD [2]: 2.1; degraded at 168 h [10]: 3%; half-life [11]: > 41.7 days; EC50 at 24 h [12]: > 400 µM; degraded at 168 h [13]: < 0.5%; IC50 (Cytochrome P450 2C9): > 50 µM; degraded at 72 h [14]: < 0.5%; IC50 (Cytochrome P450 2C8): > 50 µM; degraded at 72 h [15]: < 0.5%; degraded at 24 h [16]: 100%; IC50 (Cytochrome P450 2C19): > 50 µM; IC50 (Cytochrome P450 2D6): > 50 µM; logP [9]: 1.6; IC50 (Cytochrome P450 3A4): > 50 µM |
| COC(=O)c1ccc2ccc(C(=O)N(C)C)c-2cc1 | 2.3 | > 64 |  | 7.4 | > 64 | 2.1 | 50 (≈ 194 µM) | 2.1 | half-life [11]: > 41.7 days |
| CN(C)C(=O)c1cccc2ccccc12 |  | > 47 | < 0.23 | 8.3 | > 43 | 1.8 | > 50 |  | logD [2]: 2.2; degraded at 24 h [16]: < 0.5%; logP [9]: 1.8 |
| CN1CCN(C(=O)c2ccc3c(c2)c(C(=O)c2ccccc2)cn3C)CC1 | 0.7 | 78 (≈ 216 µM) | < 0.23 | 1.9 | 68 (≈ 188 µM) | 2 | 76 (≈ 210 µM) | 2 |  |
| NC(=O)C1CCN(C(=O)c2ccc3cccccc2-3)CC1 |  | > 71 | < 0.23 | 0.5 | > 58 | 0.6 | > 57 |  | logD [2]: 1.2; EC50 at 24 h [12]: > 400 µM; IC50 (Cytochrome P450 2C9): > 50 µM; IC50 (Cytochrome P450 2C8): > 50 µM; IC50 (Cytochrome P450 2C19): > 50 µM; IC50 (Cytochrome P450 2D6): > 50 µM; logP [9]: 0.6; IC50 (Cytochrome P450 3A4): > 50 µM |
| O=C(NCc1cccnc1)c1ccc2ccc(C(=O)c3ccccc3)c-2cc1 | 1.4 | 70 (≈ 191 µM) | 0.46 | 2.4 | < 1 | 1.4 | < 1 | 3 |  |
| Cn1cc(C(=O)c2ccccc2)c2cc(C(=O)NCCc3cnc[nH]3)ccc21 | 0.9 | 84 (≈ 226 µM) | 0.23 | 0.1 | 72 (≈ 193 µM) | 1.5 | 107 (≈ 287 µM) | 1.5 |  |
| Cn1cc(C(=O)c2ccccc2)c2cc(C(=O)NCCc3c[nH]c4ccccc34)ccc21 | 3.6 | < 1 | 0.79 | 0.04 | < 1 | 3.5 | < 1 | 3.5 |  |
| COc1cccc(C(=O)c2ccc3ccc(C(=O)O)ccc2-3)c1 |  |  |  |  |  |  |  |  | IC50 (Cytochrome P450 2C9): > 50 µM; IC50 (Cytochrome P450 2C8): 22 µM; IC50 (Cytochrome P450 2C19): > 50 µM; IC50 (Cytochrome P450 2D6): > 50 µM; IC50 (Cytochrome P450 3A4): > 50 µM |
| O=C(NCc1cccnc1)c1ccc2[nH]cc(C(=O)c3ccccc3)c2c1 | 0.8 | > 79 | 0.56 | 0.1 | < 1 | 0.8 | 1 (≈ 2.81 µM) | 1.4 |  |
| COCC(=O)Nc1cc2cccccc-2c1 |  |  |  |  |  |  |  |  | EC50 at 24 h [12]: > 400 µM; IC50 (Cytochrome P450 2C9): > 50 µM; IC50 (Cytochrome P450 2C8): > 50 µM; IC50 (Cytochrome P450 2C19): 22 µM; IC50 (Cytochrome P450 2D6): > 50 µM; IC50 (Cytochrome P450 3A4): > 50 µM |
| O=C(NCCc1c[nH]c2ccccc12)c1ccc2ccc(C(=O)c3ccccc3)c-2cc1 | 4.4 | < 1 | 0.69 | 0.03 | < 1 | 4.3 | < 1 | 4.3 |  |
| CN(C)C(=O)c1cn(C)c2ccccc12 |  | > 51 | 0.55 | 6.7 | > 51 | 1.3 | > 51 |  | logD [2]: 1.8; degraded at 24 h [16]: < 0.5%; logP [9]: 1.3 |
| Cn1cc(C(=O)c2ccccc2)c2cc(C(=O)NCc3cccnc3)ccc21 | 0.9 | 81 (≈ 219 µM) | < 0.23 | 1.7 | < 1 | 0.9 | 3 (≈ 8.12 µM) | 2.1 |  |
| O=C(NCCc1cnc[nH]1)C1=CC2C(C(=O)c3ccccc3)=CN=C2C=C1 (stereo unspecified) | 0.7 | > 81 | < 0.23 | < 0.01 | 66 (≈ 184 µM) | 0.8 | 78 (≈ 218 µM) | 0.8 |  |
| CN(C)C(=O)c1c[nH]c2ccccc12 |  | > 47 | 0.25 | 2.2 | > 44 | 0.4 | > 47 |  | logD [2]: 1.1; degraded at 24 h [16]: < 0.5%; logP [9]: 0.4 |
| O=C(O)c1ccc2cccccc1-2 |  |  |  |  |  |  |  |  | pKa [1]: 5.1 |
| O=C(Cn1ccccc1=O)Nc1cc2cccccc-2c1 | 2 | 4 (≈ 14.4 µM) | < 0.23 | 3.7 | 2 (≈ 7.19 µM) | 1.7 | 2 (≈ 7.19 µM) | 1.7 | half-life [11]: > 41.7 days; degraded at 168 h [17]: 85%; degraded at 168 h [13]: < 0.5%; degraded at 72 h [14]: < 0.5%; degraded at 72 h [15]: 3.5% |
| Cn1cc(C(=O)c2ccccc2)c2cc(C(=O)NCCO)ccc21 | 1.6 | 53 (≈ 164 µM) | < 0.23 | 0.5 | 45 (≈ 140 µM) | 1.6 | 66 (≈ 205 µM) | 1.3 |  |
| C=CC(=O)N1C[C@H](Nc2ncnc3[nH]ccc23)CC[C@@H]1C [RITLECITINIB] |  |  |  |  |  |  |  |  | half-life [11]: 1.33 days |
